Here are results for 8 compounds from ChEMBL document CHEMBL4316635, “Synthesis, Structure Revision, and Cytotoxicity of Nocarbenzoxazole G” (J Nat Prod, 2019).

Assay [1] has as its system T98G. Put plainly: Cytotoxicity in human T98G cells assessed as reduction in cell viability incubated for 48 hrs by CCK8 assay. The class given is cell-based. The procedure, abridged:
(§1)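 Exponentially growing cells, routinely kept in DMEM or RPMI1640 (line-dependent) with 10% FBS, penicillin/streptomycin at 37 °C and 5% CO₂, were seeded at 1.0 × 10⁴ cells/well in triplicate. The next day they were treated at 1.25–20 μM for 48 h. CCK-8 reagent was then added for 1 h and absorbance read at 450 nm. Controls received medium with 0.5% (v/v) DMSO.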
On the technique in general: Formazan colour is commonly taken as a measure of viable cells.

Assay [2] concerns HepG2. Put plainly: Cytotoxicity in human HepG2 cells assessed as reduction in cell viability incubated for 48 hrs by CCK8 assay. The class given is functional, cell-based. The following applies: HepG2, 48 h. The procedure, abridged: as §1
Assay [3] has as its system MDA-MB-231. The assay is described as follows: Cytotoxicity in human MDA-MB-231 cells assessed as reduction in cell viability incubated for 48 hrs by CCK8 assay. The assay is classed as functional, cell-based. The following applies: MDA-MB-231, 48 h. The procedure, abridged: as §1
Assay [4] has as its system HeLa. The assay is described as follows: Cytotoxicity in human HeLa cells assessed as reduction in cell viability incubated for 48 hrs by CCK8 assay. The assay is classed as functional, cell-based. The procedure, abridged: as §1
Assay [5] concerns MCF7. Put plainly: Cytotoxicity in human MCF7 cells assessed as reduction in cell viability incubated for 48 hrs by CCK8 assay. The following applies: MCF7, 48 h. The assay is classed as functional, cell-based. The procedure, abridged: as §1
Assay [6] has as its system Hep 3B2. Put plainly: Cytotoxicity in human Hep3B cells assessed as reduction in cell viability incubated for 48 hrs by CCK8 assay. The class given is functional, cell-based. The procedure, abridged:
as §1

In the case of `OCc1ccc2oc(-c3ccc(O)cc3)nc2c1`, the half-maximal inhibitory concentration (IC50) in assay [1] was greater than 20 µM; in assay [2] it was greater than 20 µM; in assay [3], greater than 20 µM; in assay [4], 4.7 µM; in assay [5] it was greater than 20 µM; in assay [6], greater than 20 µM.

As for `COc1cc(O)ccc1-c1nc2cc(CO)ccc2o1`, the IC50 in assay [1] is greater than 20 µM; in assay [2], greater than 20 µM; in assay [3] it was greater than 20 µM; in assay [4], 2.9 µM; in assay [5] it was greater than 20 µM; in assay [6] it was greater than 20 µM.

Turning to `Cc1cc(-c2nc3cc(CO)ccc3o2)cc(C)c1N`, the IC50 in assay [1] was greater than 20 µM; in assay [2], greater than 20 µM; in assay [3], greater than 20 µM; in assay [4], 19 µM; in assay [5], greater than 20 µM; in assay [6] it was greater than 20 µM.

On to `COc1cc(-c2nc3cc(CO)ccc3o2)ccc1O`, for which the IC50 in assay [1] is greater than 20 µM; in assay [2], greater than 20 µM; in assay [3], greater than 20 µM; in assay [4], 5.7 µM; in assay [5], greater than 20 µM; in assay [6] it was greater than 20 µM.

For `OCc1ccc2oc(-c3ccc(O)c(Cl)c3)nc2c1`, the half-inhibitory concentration (IC50) in assay [1] is greater than 20 µM; in assay [2], greater than 20 µM; in assay [3] it was greater than 20 µM; in assay [4], 11 µM; in assay [5] it was greater than 20 µM; in assay [6], greater than 20 µM.

Turning to `OCc1ccc2oc(-c3ccc4[nH]ccc4c3)nc2c1`, the IC50 in assay [1] was greater than 20 µM; in assay [2], greater than 20 µM; in assay [3] it was greater than 20 µM; in assay [4] it was 8.9 µM; in assay [5], greater than 20 µM; in assay [6], greater than 20 µM.

Take `OCc1ccc2oc(-c3ccc4cc(O)ccc4c3)nc2c1`: the IC50 is greater than 20 µM in assay [1]; greater than 20 µM in assay [2]; greater than 20 µM in assay [3]; 0.56 µM in assay [4]; greater than 20 µM in assay [5]; greater than 20 µM in assay [6].

On to `OCc1ccc2oc(-c3ccc(Cl)cc3)nc2c1`, for which the IC50 was greater than 20 µM in assay [1]; greater than 20 µM in assay [2]; greater than 20 µM in assay [3]; 16 µM in assay [4]; greater than 20 µM in assay [5]; greater than 20 µM in assay [6].

For orientation: IC50 means the concentration that inhibits the measured activity by half.
